High-throughput results (PubChem)
The list is not random: actives were taken first. Their share in the collection is about 3%.
Wnt bcat act – Wnt/beta-catenin pathway activators, primary screen, cell-based, plate reader, single point; AID 743398, 2014; activation, % at 9.35 µM; Wnt/beta-catenin reporter cell assay, activator; hit rate 1.2% among 300,000; in the data active = activation above about 30%, passing the limit was not always enough; inconclusive = no clear call, values can overlap the other calls
esBAF inh – Bmi1 luciferase reporter increase in mESCs, primary screen, esBAF inhibitor project, mouse ES cells, Bmi1 luciferase knock-in, single point; 24 h; 100% = twice the neutral-well signal; reporter increase, % at 12.5 µM; hit rate 2% among 350,000; AID 602393, 2012; in the data active = activation above about 40%; inconclusive = no clear call, values can overlap the other calls;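 also: a rise in the Bmi1 reporter signal indicates esBAF inhibition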
CASP6 VEID inh – human caspase-6 inhibitors, primary screen, biochemical, VEID-R110 fluorescence, single point, set 2. P55212. purified caspase-6, Z-VEID-R110 cleavage fluorescence. inhibition, % at 12.5 µM. hit rate 0.53% among 350,000. AID 686996, 2013;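 active = mean inhibition across replicates at least about 35%, with every replicate also reaching that limit, limit read from the data; inconclusive = only one of the two criteria met; inactive = neither criterion met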
Target sequence (P55212 24-179 limits assumed): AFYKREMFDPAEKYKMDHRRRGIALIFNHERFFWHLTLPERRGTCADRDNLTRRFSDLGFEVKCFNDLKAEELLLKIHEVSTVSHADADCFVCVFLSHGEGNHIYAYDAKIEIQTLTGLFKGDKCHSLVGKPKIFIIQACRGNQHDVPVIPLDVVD
Target sequence (P55212 194-293 limits assumed): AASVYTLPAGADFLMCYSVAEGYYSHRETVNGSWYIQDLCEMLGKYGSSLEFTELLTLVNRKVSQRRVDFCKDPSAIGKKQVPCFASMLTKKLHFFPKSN
MITF act – activators of MITF-driven TRPM1 promoter reporter, primary screen, cell-based, SK-MEL-5, luciferase, single point; SK-MEL-5 TRPM1-promoter luciferase, 24 h; % of positive control, neutral wells = 0; activation, % at 12.5 µM; hit rate 0.75% among 300,000; AID 588334, 2011;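 active = mean activation of at least 80% with every replicate also reaching 80%; inconclusive = mean reaches 80% but some replicate falls short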
NSD2 inh – NSD2 histone methyltransferase inhibitors, primary screen, biochemical, AlphaScreen, single concentration, set 2; AID 743445, 2014; inhibition, % at 12.5 µM; NSD2 peptide methylation, 120 min; Histone-lysine N-methyltransferase NSD2 (Homo sapiens), O96028; hit rate 0.54% among 310,000; in the data active = inhibition above about 50%
XiGFP reactiv – activators of inactive X chromosome reactivation, primary screen, imaging, XiGFP fibroblasts, GFP high-content imaging, set 2; hit rate 0.055% among 360,000; XiGFP mouse fibroblasts, % GFP-positive cells imaging, 3 d; cells co-treated with 5-aza-dC sensitizer; scaled so ellipticine positive control = 100%; activation, % at 7.58 µM;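 active = mean normalized replicate activation at least 10% and every replicate at or above 10%; inconclusive = only one of the two criteria met; inactive = mean below 10% and not all replicates reach 10%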
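Material: XiGFP fibroblasts, SV40-immortalized; Buffer or medium: DMEM containing 5-aza-dC; Compound dosing: single point; Times: 3 days compound exposure.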
Each line names hits and unclear results; the compound was inactive in the other large screens.

O=C(C[C@@H]1CC[C@@H]2[C@H](COC[C@@H](O)CN2C(=O)Nc2cccc(Cl)c2)O1)N1CCCCC1	none (no result: Wnt bcat act, MITF act, NSD2 inh)
CCOC(=O)CSc1ncc(-c2ccccc2)cn1	none (no result: Wnt bcat act, esBAF inh, CASP6 VEID inh, XiGFP reactiv)
CCCOc1c(Br)cc(C2C3=C(CCCC3=O)N(CC)C3=C2C(=O)CCC3)cc1OC	esBAF inh 44.4
Cc1cc(C(=O)COC(=O)c2ccco2)c(C)n1Cc1ccco1	none (no result: esBAF inh)
Clc1ccc(-c2cn3cc(Cl)ccc3n2)cc1	none (no result: esBAF inh)
Cc1cc(C(=O)COC(=O)c2ccc(NC(=O)CC#N)cc2)c(C)n1CC(F)(F)F	esBAF inh 61.9 (no result: MITF act)
Cc1c(C(=O)Nc2ccccc2F)cnn1-c1ccccc1	MITF act 88
COc1cccc2c(=O)ccoc12	none (no result: Wnt bcat act, esBAF inh, CASP6 VEID inh, XiGFP reactiv)
O=C(Nc1ccc2ccccc2n1)c1ccccc1Cl	Wnt bcat act 36
Cc1occc1C(=O)Nc1sc2c(c1C(N)=O)CCCCC2	esBAF inh 47.2 (no result: Wnt bcat act, CASP6 VEID inh, XiGFP reactiv)
NC(=O)c1c(NC(=O)c2ccco2)sc2c1CCC2	esBAF inh 103.1 (no result: Wnt bcat act, CASP6 VEID inh, XiGFP reactiv)
O=C(N/N=C/c1sc(=O)n(-c2ccccc2)c1Cl)c1ccccc1	Wnt bcat act 75 (no result: esBAF inh)
COC(=O)[C@H]1[C@H](CO)[C@H]2Cn3c(ccc(-c4ccccc4)c3=O)[C@H]2N1CC1CCCCC1	none (no result: Wnt bcat act, MITF act, NSD2 inh)
CCOC(=O)c1cc(-c2cc(OC)c(OC)c(OC)c2)nc2c1c(=O)[nH]c(=O)n2Cc1ccccc1	none (no result: esBAF inh)
C/C=C/c1ccc([C@@H]2[C@@H](CO)N(CCC(F)(F)F)C23CN(C(C)=O)C3)cc1	none (no result: Wnt bcat act, esBAF inh, CASP6 VEID inh, MITF act, NSD2 inh)
CCCCc1nc2cc(C(=O)NC(C)c3cnn(C)c3)ccc2o1 (configuration not stated)	esBAF inh 61 (no result: CASP6 VEID inh)
C[C@@H]1CN([C@H](C)CO)C(=O)Cc2cc(NC(=O)CCC(F)(F)F)ccc2O[C@H]1CN(C)Cc1ccc(C(=O)O)cc1	none (no result: Wnt bcat act, MITF act, NSD2 inh)
COc1ccc2c3c([nH]c2c1)[C@H](CO)N(C(=O)C1CCCCC1)CC31CN(Cc2nccs2)C1	none (no result: Wnt bcat act, esBAF inh, CASP6 VEID inh, MITF act, NSD2 inh)
Cc1ccccc1OCc1nc2c3c(ncn2n1)-c1ccccc1CC31CCCC1	none (no result: Wnt bcat act, CASP6 VEID inh)
O=C1CN(C(=O)COC(=O)c2ccc([N+](=O)[O-])o2)c2ccccc2N1	CASP6 VEID inh 39.4
O=C(COC(=O)c1cccc(N2C(=O)C3CC=CCC3C2=O)c1)c1ccccc1 (configuration not stated)	none
COCC(=O)N(C)C[C@@H]1Oc2cc(C#CC(C)(C)O)ccc2S(=O)(=O)N([C@H](C)CO)C[C@@H]1C	none (no result: Wnt bcat act, MITF act, NSD2 inh)
C[C@@H]1CN([C@@H](C)CO)C(=O)c2cc(NC(=O)C3CCCCC3)ccc2O[C@@H](C)CCCCO[C@H]1CN(C)C(=O)NC1CCCCC1	none (no result: Wnt bcat act, MITF act, NSD2 inh)
Cc1ccc(CN2CCN(C3CCCC3)C(CCO)C2)s1 (configuration not stated)	Wnt bcat act 31
CCc1csc(N2[C@H](C#N)[C@H](c3ccc(C4=CCCC4)cc3)[C@H]2CO)n1	none (no result: Wnt bcat act, MITF act, NSD2 inh)
Cc1ccc(-c2ccc([C@@H]3[C@H]4CN(C(=O)c5cccnc5)CC(=O)N4[C@H]3CO)cc2)cc1	none (no result: Wnt bcat act, esBAF inh, MITF act, NSD2 inh)
Cc1ccc(C(=O)Cn2nnc(-c3cccs3)n2)cc1	Wnt bcat act 39.8 (no result: NSD2 inh)
CN(C)C(=O)C[C@H]1CC[C@H]2[C@@H](COc3ccc(NC(=O)c4ccc(F)cc4)cc3C(=O)N2C)O1	none (no result: Wnt bcat act, CASP6 VEID inh, MITF act, NSD2 inh)
COC(=O)c1cnn(-c2cc(Oc3ccccc3)ncn2)c1N	none (no result: Wnt bcat act, CASP6 VEID inh, XiGFP reactiv)
Oc1cc(Nc2cccnc2)cc2cccnc12	CASP6 VEID inh 36 (no result: NSD2 inh)
COc1ccc(C(=O)Nc2cc(OC)nc(OC)n2)cc1	MITF act 92 (no result: Wnt bcat act, CASP6 VEID inh, XiGFP reactiv)
O=C(NCCc1ccccc1)C1=COCCO1	esBAF inh 48
C[C@@H]1CN([C@H](C)CO)C(=O)c2cc(NS(=O)(=O)c3ccc(F)cc3)ccc2O[C@@H](C)CCCCO[C@@H]1CN(C)Cc1ccncc1	none (no result: Wnt bcat act, MITF act, NSD2 inh)
Cc1cc(C)n(CC(=O)O)c(=O)c1[N+](=O)[O-]	Wnt bcat act 35.3 (no result: esBAF inh)
COc1ccc(CN2CC3(C2)CN(Cc2ccc4c(c2)OCO4)[C@@H](CO)c2[nH]c4cc(OC)ccc4c23)cc1	none (no result: Wnt bcat act, esBAF inh, CASP6 VEID inh, MITF act, NSD2 inh)
C[C@@H]1CN([C@H](C)CO)C(=O)c2cc(NC(=O)CCC(F)(F)F)ccc2O[C@@H](C)CCCCO[C@H]1CN(C)Cc1ccc(Cl)c(Cl)c1	none (no result: Wnt bcat act, MITF act, NSD2 inh)
COc1ccc(NC(=O)c2ccc(-c3c(C)noc3C)c3ccoc23)cc1	esBAF inh 56 (no result: MITF act)
CCCNC(=O)N1CC2(CCN(C(=O)C3CCC3)CC2)c2c([nH]c3cc(OC)ccc23)[C@@H]1CO	none (no result: Wnt bcat act, esBAF inh, CASP6 VEID inh, MITF act, NSD2 inh)
COc1ccc(NC(=O)c2c(NC(=O)CCC(=O)O)sc(-c3ccccc3)c2C)cc1	Wnt bcat act 34.1 (no result: esBAF inh, NSD2 inh)
Cc1cc(C)cc(NC(=O)COC(=O)c2cccc(S(=O)(=O)N3CCCCC3)c2)c1	Wnt bcat act 33
COc1ccc(-n2cnc3cc(C(=O)NCC4CCCO4)ccc32)cc1 (configuration not stated)	none
O=C(Nc1ccc(N2CCCCC2)cc1)c1ccccc1	none (no result: Wnt bcat act, CASP6 VEID inh, XiGFP reactiv)
Cc1cc(C(=O)COC(=O)c2ccc(NC(=O)CC#N)cc2)c(C)n1C1CC1	esBAF inh 68.1
O=c1[nH]c(Cc2ccc(F)cc2)nc2scc(-c3ccc(F)cc3)c12	esBAF inh 47
CCCNC(=O)Nc1ccc2c(c1)OC[C@@H](C)N(C(=O)C1CCCCC1)C[C@H](C)[C@@H](OC)CN(C)C2=O	none (no result: Wnt bcat act, MITF act, NSD2 inh)
CSc1ncccc1C(=O)OCC(=O)c1cc(C)n(C)c1C	Wnt bcat act 53, MITF act 92
COc1cccc(NC(=O)N(C)C[C@@H]2Oc3ncc(C#Cc4ccc(F)cc4)cc3C(=O)N([C@@H](C)CO)C[C@@H]2C)c1	none (no result: Wnt bcat act, MITF act, NSD2 inh)
COCC#Cc1ccc2c(c1)O[C@H](CN(C)S(=O)(=O)c1cccc(OC)c1)[C@H](C)CN([C@@H](C)CO)S2(=O)=O	none (no result: Wnt bcat act, MITF act, NSD2 inh)
O=c1[nH]c(Cc2cccs2)nc2scc(-c3ccc(Cl)cc3)c12	esBAF inh 72, MITF act 94
C=CCN(C(=O)c1oc2c(Cl)cc(C)cc2c1C)C1CCS(=O)(=O)C1 (configuration not stated)	esBAF inh 64, MITF act 111
Cc1ccccc1-c1ccc([C@H]2[C@@H](CO)N3CCCCN(S(=O)(=O)c4cn(C)cn4)C[C@H]23)cc1	none (no result: Wnt bcat act, esBAF inh, MITF act, NSD2 inh)
CSCCC(NC(=O)COc1ccccc1)C(=O)N(C)CC(=O)Nc1c(C)cccc1C (configuration not stated)	CASP6 VEID inh 42
NS(=O)(=O)c1ccc(CNC(=O)c2ccc(S(=O)(=O)C(F)F)cc2)cc1	Wnt bcat act 36
CS(=O)(=O)Nc1ccc(-c2cn3cccnc3n2)cc1	none
CC1CCN(C(=O)COC(=O)c2ccc3c(c2)OCCO3)CC1	none
